# From ChEMBL document CHEMBL5303300, “EUbOPEN Chemogenomics Library - Multiplex” (2023)
# Where “and” joins values, the source holds several entries; their conditions need not be identical. Equal values may be shown once.
# Test system: U2OS
# Assay: Multiplex assay against U2OS
# Assay type: toxicity, cell-based
# Settings: human, number of replicates 2
# Procedure, shortened: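 At seeding, live cells were stained with Hoechst33342, BioTracker Green Microtubule Cytoskeleton Dye, MitoTracker Red and Annexin V Alexa Fluor 680. After compound addition they were imaged on a CQ1 microscope at 37°C and 5% CO2, and CellPathfinder machine-learning gating sorted them into Hoechst high-intensity objects or normal cells, with normal cells further split into healthy, pyknosed or fragmented nuclei and pyknosed cells into mitotic or apoptotic. Tubulin, mitochondrial-mass and membrane-permeability phenotypes are given as per cents of cells with healthy nuclei.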
# [1] = 12 h, 1 µM, compound concentration 1 uM
# [2] = 12 h, 10 µM, compound concentration 10 uM
# [3] = 24 h, 1 µM, compound concentration 1 uM
# [4] = 24 h, 10 µM, compound concentration 10 uM
# [5] = 48 h, 1 µM, compound concentration 1 uM
# [6] = 48 h, 10 µM, compound concentration 10 uM
smiles,measurement,setting,value
CS(=O)(=O)c1ccc(C(=O)Nc2cccc(COc3ccc(Br)cc3CN3CC[C@H](O)C3)c2)cc1.O=CO,Population Apoptotic (%),[1],100% and 72%
same,Population Fragmented Nuclei (%),[1],8% and 2%
same,Population Healthy Nuclei (%),[1],84% and 83%
same,Population Hoechst High Intensity Objects (%),[1],0%
same,Population Normal (%),[1],100%
same,Population Apoptotic (%),[2],100% and 70%
same,Population Healthy Nuclei (%),[2],68% and 78%
same,Population Hoechst High Intensity Objects (%),[2],0%
same,Population Normal (%),[2],100% and 99%
same,Population Apoptotic (%),[3],50%
same,Population Fragmented Nuclei (%),[3],4% and 3%
same,Population Healthy Nuclei (%),[3],85% and 86%
same,Population Hoechst High Intensity Objects (%),[3],0%
same,Population Mitotic Cells (%),[3],50% and 31%
same,Population Normal (%),[3],100% and 99%
same,Population Apoptotic (%),[4],88% and 75%
same,Population Healthy Nuclei (%),[4],58% and 73%
same,Population Hoechst High Intensity Objects (%),[4],0%
same,Population Mitotic Cells (%),[4],11% and 24%
same,Population Normal (%),[4],100%
same,Population Apoptotic (%),[5],54% and 76%
same,Population Fragmented Nuclei (%),[5],4% and 1%
same,Population Healthy Nuclei (%),[5],84% and 89%
same,Population Hoechst High Intensity Objects (%),[5],0%
same,Population Mitotic Cells (%),[5],45% and 23%
same,Population Normal (%),[5],100% and 99%
same,Population Apoptotic (%),[6],75% and 80%
same,Population Healthy Nuclei (%),[6],54% and 69%
same,Population Hoechst High Intensity Objects (%),[6],0%
same,Population Mitotic Cells (%),[6],25% and 19%
same,Population Normal (%),[6],100% and 99%
CN1CCCN(C(=O)c2cccc(-c3ccc(/C=C4/C(=O)Nc5ccc(Cl)cc54)o3)c2)CC1,Population Apoptotic (%),[1],64% and 66%
same,Population Fragmented Nuclei (%),[1],9% and 10%
same,Population Healthy Nuclei (%),[1],77% and 81%
same,Population Hoechst High Intensity Objects (%),[1],0%
same,Population Membrane Permeable-Phenotype (%),[1],0%
same,Population Mitochondria Different-Phenotype (%),[1],6% and 0%
same,Population Mitotic Cells (%),[1],35% and 33%
same,Population Normal (%),[1],100%
same,Population Pyknosed Nuclei (%),[1],13% and 8%
same,Population Tubulin-Different-Phenotype (%),[1],70% and 43%
same,Population Apoptotic (%),[2],91% and 64%
same,Population Healthy Nuclei (%),[2],18% and 30%
same,Population Hoechst High Intensity Objects (%),[2],0% and 10%
same,Population Normal (%),[2],99% and 89%
same,Population Pyknosed Nuclei (%),[2],68% and 26%
same,Population Tubulin-Different-Phenotype (%),[2],100% and 56%
same,Total Cell Count,[2],142 and 58
same,Population Apoptotic (%),[3],62% and 87%
same,Population Fragmented Nuclei (%),[3],7% and 8%
same,Population Healthy Nuclei (%),[3],73%
same,Population Hoechst High Intensity Objects (%),[3],0%
same,Population Membrane Permeable-Phenotype (%),[3],6% and 2%
same,Population Mitochondria Different-Phenotype (%),[3],3% and 5%
same,Population Normal (%),[3],100%
same,Population Pyknosed Nuclei (%),[3],19% and 18%
same,Population Tubulin-Different-Phenotype (%),[3],53% and 72%
same,Population Apoptotic (%),[4],95% and 57%
same,Population Hoechst High Intensity Objects (%),[4],0% and 15%
same,Population Normal (%),[4],99% and 85%
same,Population Pyknosed Nuclei (%),[4],89% and 41%
same,Population Tubulin-Different-Phenotype (%),[4],100% and 72%
same,Total Cell Count,[4],136 and 60
same,Population Apoptotic (%),[5],77% and 90%
same,Population Fragmented Nuclei (%),[5],10%
same,Population Healthy Nuclei (%),[5],65% and 61%
same,Population Hoechst High Intensity Objects (%),[5],0%
same,Population Membrane Permeable-Phenotype (%),[5],8% and 4%
same,Population Mitochondria Different-Phenotype (%),[5],0% and 1%
same,Population Mitotic Cells (%),[5],22% and 10%
same,Population Normal (%),[5],100%
same,Population Pyknosed Nuclei (%),[5],23% and 28%
same,Population Tubulin-Different-Phenotype (%),[5],52% and 80%
same,Total Cell Count,[5],38 and 106
same,Population Apoptotic (%),[6],96% and 62%
same,Population Healthy Nuclei (%),[6],22% and 27%
same,Population Hoechst High Intensity Objects (%),[6],0% and 14%
same,Population Normal (%),[6],100% and 85%
same,Population Pyknosed Nuclei (%),[6],73% and 29%
same,Population Tubulin-Different-Phenotype (%),[6],92% and 86%
same,Total Cell Count,[6],127 and 64
CC1=C(C)C(=O)C(C(C)(C)CC(=O)N(CCCCSC[C@H]2O[C@@H](n3cnc4c(N)ncnc43)[C@H](O)[C@@H]2O)Cc2cccc(-c3ccc(Cl)cc3)c2)=C(C)C1=O,Population Apoptotic (%),[1],33% and 50%
same,Population Fragmented Nuclei (%),[1],4% and 7%
same,Population Healthy Nuclei (%),[1],85% and 72%
same,Population Hoechst High Intensity Objects (%),[1],0%
same,Population Membrane Permeable-Phenotype (%),[1],5% and 6%
same,Population Mitochondria Different-Phenotype (%),[1],4% and 0%
same,Population Mitotic Cells (%),[1],66% and 50%
same,Population Normal (%),[1],99% and 100%
same,Population Pyknosed Nuclei (%),[1],10% and 20%
same,Population Tubulin-Different-Phenotype (%),[1],57% and 34%
same,Population Apoptotic (%),[2],75% and 58%
same,Population Fragmented Nuclei (%),[2],8% and 4%
same,Population Healthy Nuclei (%),[2],69% and 79%
same,Population Hoechst High Intensity Objects (%),[2],0%
same,Population Membrane Permeable-Phenotype (%),[2],16% and 24%
same,Population Mitochondria Different-Phenotype (%),[2],40% and 33%
same,Population Mitotic Cells (%),[2],25% and 41%
same,Population Normal (%),[2],100%
same,Population Pyknosed Nuclei (%),[2],22% and 16%
same,Population Tubulin-Different-Phenotype (%),[2],96% and 86%
same,Population Apoptotic (%),[3],53% and 77%
same,Population Fragmented Nuclei (%),[3],2% and 6%
same,Population Healthy Nuclei (%),[3],89% and 77%
same,Population Hoechst High Intensity Objects (%),[3],0%
same,Population Membrane Permeable-Phenotype (%),[3],3% and 4%
same,Population Mitochondria Different-Phenotype (%),[3],4% and 6%
same,Population Mitotic Cells (%),[3],46% and 22%
same,Population Normal (%),[3],99% and 100%
same,Population Pyknosed Nuclei (%),[3],7% and 15%
same,Population Tubulin-Different-Phenotype (%),[3],66% and 42%
same,Population Apoptotic (%),[4],87% and 79%
same,Population Healthy Nuclei (%),[4],53% and 70%
same,Population Hoechst High Intensity Objects (%),[4],0%
same,Population Membrane Permeable-Phenotype (%),[4],50% and 23%
same,Population Mitochondria Different-Phenotype (%),[4],42% and 45%
same,Population Mitotic Cells (%),[4],12% and 20%
same,Population Normal (%),[4],100% and 99%
same,Population Pyknosed Nuclei (%),[4],30% and 25%
same,Population Tubulin-Different-Phenotype (%),[4],78% and 90%
same,Population Apoptotic (%),[5],100% and 39%
same,Population Fragmented Nuclei (%),[5],9% and 3%
same,Population Healthy Nuclei (%),[5],77% and 89%
same,Population Hoechst High Intensity Objects (%),[5],0%
same,Population Membrane Permeable-Phenotype (%),[5],4% and 1%
same,Population Mitochondria Different-Phenotype (%),[5],7% and 0%
same,Population Normal (%),[5],100%
same,Population Pyknosed Nuclei (%),[5],12% and 7%
same,Population Tubulin-Different-Phenotype (%),[5],56% and 79%
same,Population Apoptotic (%),[6],68% and 78%
same,Population Healthy Nuclei (%),[6],32% and 66%
same,Population Hoechst High Intensity Objects (%),[6],0%
same,Population Membrane Permeable-Phenotype (%),[6],66% and 36%
same,Population Mitochondria Different-Phenotype (%),[6],58% and 52%
same,Population Mitotic Cells (%),[6],31% and 21%
same,Population Normal (%),[6],100% and 99%
same,Population Pyknosed Nuclei (%),[6],51% and 28%
same,Population Tubulin-Different-Phenotype (%),[6],100% and 82%
